Assay results: ChEMBL document CHEMBL4196201, “Discovery of N-(4-{[5-Fluoro-7-(2-methoxyethoxy)quinazolin-4-yl]amino}phenyl)-2-[4-(propan-2-yl)-1 H-1,2,3-triazol-1-yl]acetamide (AZD3229), a Potent Pan-KIT Mutant Inhibitor for the Treatment of Gastrointestinal Stromal Tumors” (J Med Chem, 2018)
Active and inactive are the calls of the source. No cut-off for these calls is given here.

Experiments:
[1] = Oral bioavailability in dog at […]; assay type: ADME, organism-based, Canis lupus familiaris; conditions: in vivo
[2] = Protein binding in dog plasma assessed as unbound fraction level; assay type: ADME, cell-free, Canis lupus familiaris
[3] = molecular target: Mast/stem cell growth factor receptor Kit (Homo sapiens) (UniProt P10721)
Chain of Mast/stem cell growth factor receptor Kit (Homo sapiens) (P10721 whole entry): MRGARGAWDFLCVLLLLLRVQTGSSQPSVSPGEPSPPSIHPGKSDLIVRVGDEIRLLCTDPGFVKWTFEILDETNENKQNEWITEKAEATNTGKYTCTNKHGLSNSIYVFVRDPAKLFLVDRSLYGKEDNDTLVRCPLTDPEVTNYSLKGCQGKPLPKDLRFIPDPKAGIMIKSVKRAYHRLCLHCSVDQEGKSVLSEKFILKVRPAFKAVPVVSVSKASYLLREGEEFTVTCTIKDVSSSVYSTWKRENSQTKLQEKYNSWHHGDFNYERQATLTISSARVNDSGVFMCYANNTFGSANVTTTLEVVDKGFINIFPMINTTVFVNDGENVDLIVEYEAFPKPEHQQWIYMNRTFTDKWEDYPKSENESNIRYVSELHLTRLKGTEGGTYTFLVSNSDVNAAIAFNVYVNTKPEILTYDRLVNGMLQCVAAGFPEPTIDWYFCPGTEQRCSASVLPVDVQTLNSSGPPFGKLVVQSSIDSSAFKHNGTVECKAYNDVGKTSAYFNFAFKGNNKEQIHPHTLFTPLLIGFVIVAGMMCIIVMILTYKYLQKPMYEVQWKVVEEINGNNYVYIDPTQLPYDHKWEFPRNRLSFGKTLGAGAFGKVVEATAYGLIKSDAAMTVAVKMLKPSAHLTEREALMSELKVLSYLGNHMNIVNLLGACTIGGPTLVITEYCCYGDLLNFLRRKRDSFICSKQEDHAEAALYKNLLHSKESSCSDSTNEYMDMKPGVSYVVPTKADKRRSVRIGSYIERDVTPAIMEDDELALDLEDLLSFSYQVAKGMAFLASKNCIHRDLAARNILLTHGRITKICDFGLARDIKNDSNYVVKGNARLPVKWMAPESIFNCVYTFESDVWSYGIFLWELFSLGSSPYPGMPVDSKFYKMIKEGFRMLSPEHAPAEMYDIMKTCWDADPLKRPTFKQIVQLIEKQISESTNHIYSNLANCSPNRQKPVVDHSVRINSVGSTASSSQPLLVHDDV

[4] = Permeability from apical to basolateral side in human Caco2 cells at 10 uM at pH 6.5; assay type: ADME, cell-based; conditions: Caco-2, pH 6.5, read-out: permeability
Summary of the method: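 Caco2 permeability from A to B was measured at pH6.5 using a 10 μM compound solution, reported in units of 1E-6 cm/s.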

[5] = Efflux ratio in human Caco2 cells at 10 uM at pH 6.5; conditions: Caco-2, pH 6.5
[6] = Clearance in CD1 mouse at 10 umol/kg, iv; assay type: ADME, organism-based; conditions: in vivo
Summary of the method: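 PK was run in CD1 mice with an iv dose of 10 μMol/kg and an oral dose of 21 μMol/kg. Cl, Vdss, t1/2 and F% were derived.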

Mus musculus [7] = experiment: Inhibition of Kit exon 11 deletion (557 to 558 residues) and D816H mutant (unknown origin) transfected in mouse BA/F3 cells allografted in CB17 SCID mouse assessed as reduction in ERK phosphorylation at 20 mg/kg, po administered as single dose measured after 24 hrs; assay type: functional, organism-based
Summary of the method: (§1)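 A single 20 mg/kg p.o. dose was given to mice carrying exon 11 del/D816H Ba/F3 allografts. Tumor pKIT, pERK and pAKT were measured over a timecourse, with free compound cover tracked in the same study.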

[8] = system: Mast/stem cell growth factor receptor Kit (Homo sapiens), P10721 [UNDEFINED MUTATION]
Chain of Mast/stem cell growth factor receptor Kit (Homo sapiens), P10721 [UNDEFINED MUTATION] (P10721 whole entry, looked up, stated change not applied, the tested form may be a part): as the sequence (P10721 whole entry) above

Mus musculus [9] = experiment: Inhibition of Kit exon 11 deletion (557 to 558 residues) and D816H mutant (unknown origin) transfected in mouse BA/F3 cells allografted in CB17 SCID mouse assessed as reduction in AKT phosphorylation at 20 mg/kg, po administered as single dose measured after 8 hrs; assay type: functional, organism-based; summary of the method: as §1
[10] = Protein binding in human plasma assessed as unbound fraction level; assay type: ADME, cell-free
Mus musculus [11] = experiment: Inhibition of Kit exon 11 deletion (557 to 558 residues) and D816H mutant (unknown origin) transfected in mouse BA/F3 cells allografted in CB17 SCID mouse assessed as reduction in AKT phosphorylation at 20 mg/kg, po administered as single dose measured after 24 hrs; assay type: functional, organism-based; summary of the method: as §1
[12] = Half life in Han Wistar rat at […], po; assay type: ADME, organism-based; conditions: in vivo
[13] = system: Mast/stem cell growth factor receptor Kit (Homo sapiens), P10721 [D816V]
Chain of Mast/stem cell growth factor receptor Kit (Homo sapiens), P10721 [D816V] (P10721 whole entry D816V): as the sequence (P10721 whole entry) above, with D816V counted along it

[14] = system: Mast/stem cell growth factor receptor Kit (Homo sapiens), P10721 [UNDEFINED MUTATION]; remark: listed apart in the source
BaF3 = experiment: Antitumor activity against mouse BA/F3 cells expressing Kit exon 11 deletion (557 to 558 residues) and D816H mutant (unknown origin) allografted in CB17 SCID mouse assessed as inhibition of tumor growth at 20 mg/kg, po bid measured on last day of dosing; assay type: functional; conditions: read-out: TGI
Summary of the method: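 Ba/F3 cells bearing the KIT exon 11 del/D816H or exon 11 del/V654A mutation were grown as allografts in mice. Compounds were given p.o. once (QD) or twice daily (BD), and vehicle was given BD p.o. Tumor growth inhibition and regression (%) were taken on the last day of dosing. p-values were calculated relative to vehicle.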

[15] = Intrinsic clearance in human hepatocytes assessed per million cells; assay type: ADME, cell-based, Hepatocyte; conditions: read-out: CLH
[16] = molecular target: Mast/stem cell growth factor receptor Kit (Homo sapiens) (UniProt P10721); remark: listed apart in the source
[17] = molecular target: Mast/stem cell growth factor receptor Kit (Homo sapiens) (UniProt P10721); remark: listed apart in the source
[18] = Cytotoxicity in mouse parental BA/F3 cells incubated for 72 hrs by MTS assay; assay type: cell-based, BaF3
[19] = Volume of distribution at steady state in CD1 mouse at 10 umol/kg, iv; assay type: ADME, organism-based; conditions: in vivo, read-out: Vdss
Summary of the method: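 PK in CD1 mice given an iv dose of 10 μMol/kg, alongside a separate oral dose of 21 μMol/kg. Clearance, Vdss, half-life and oral bioavailability were derived from these profiles.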

[20] = Intrinsic clearance in mouse hepatocytes assessed per million cells; assay type: ADME, cell-based, Hepatocyte; conditions: read-out: CLH
[21] = Clearance in Han Wistar rat at 1 umol/kg, iv; assay type: ADME, organism-based; conditions: in vivo
Summary of the method: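 PK was run in Han Wistar rats with an iv dose of 1 μMol/kg and an oral dose of 2.1 μMol/kg. Cl, Vdss, t1/2 and F% were derived.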

bioavailability [1]: 69% | fraction unbound [2]: 0.068 | GI50 [3]: 51 nM | Papp A→B at 10 µM [4]: 62.3 ×10⁻⁶ cm/s | efflux ratio at 10 µM [5]: 2.6 | clearance [6]: 7 mL/min/kg | GI50 [8]: 14 nM | fraction unbound [10]: 0.035 | half-life [12]: 180 min | GI50 [13]: 971 nM | GI50 [14]: 3 nM | hepatocyte CLint [15]: < 1 µL/min/1e6 cells | GI50 [16]: 22 nM | GI50 [17]: 1 nM | Vd [19]: 0.7 L/kg | hepatocyte CLint [20]: 5 µL/min/1e6 cells | clearance [21]: 8 mL/min/kg
SMILES: COCCOc1cc(F)c2c(Nc3ccc(NC(=O)Cn4cc(C(C)C)nn4)cc3)ncnc2c1
inhibition (Mus musculus [7]): Active | inhibition (Mus musculus [9]): Active | inhibition (Mus musculus [11]): Active | inhibition in vivo at 20 mg/kg (BaF3): > 100% | GI50 at 72 h [18]: > 10 µM
